Tests used:
Type in all cases: functional
MCF7 = test: Cytotoxicity against human MCF7 cells
Procedure, shortened: (§1)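 NCI 60-cell-line panel, five-dose response study. Effect is plotted against log10 drug concentration for each cell line. GI50 is the molar concentration giving a 50% reduction in net protein increase relative to control cells. LC50 is the concentration lethal to 50% of cells.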

IGROV-1 = test: Cytotoxicity against human IGROV1 cells; procedure, shortened: as §1
Malme-3M = test: Cytotoxicity against human MALME-3M cells; procedure, shortened: as §1
SF-268 = test: Cytotoxicity against human SF268 cells; procedure, shortened: as §1
LOX IMVI = test: Cytotoxicity against human LOXIMVI cells; procedure, shortened: as §1
[1] = Cytotoxicity against human […] cells; procedure, shortened: as §1
OVCAR-8 = test: Cytotoxicity against human OVCAR8 cells; procedure, shortened: as §1
SK-OV-3 = test: Cytotoxicity against human SKOV3 cells; procedure, shortened: as §1
U-251 = test: Cytotoxicity against human U251 cells
Procedure, shortened: (§2)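 NCI 60 human tumor cell line panel, five-dose dose-response study. Cytotoxic effect was plotted against log10 drug concentration for each cell line. GI50 is the molar concentration giving 50% reduction in net protein increase versus control cells. LC50 is the concentration lethal to 50% of cells.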

OVCAR-3 = test: Cytotoxicity against human OVCAR-3 cells; procedure, shortened: as §1
T47D = test: Cytotoxicity against human T47D cells; procedure, shortened: as §2
OVCAR-4 = test: Cytotoxicity against human OVCAR4 cells; procedure, shortened: as §1
786-0 = test: Cytotoxicity against human 786-0 cells; procedure, shortened: as §1
ACHN = test: Cytotoxicity against human ACHN cells; procedure, shortened: as §1
K562 = test: Cytotoxicity against human K562 cells; procedure, shortened: as §1
KM12 = test: Cytotoxicity against human KM12 cells; procedure, shortened: as §1
SN12C = test: Cytotoxicity against human SN12C cells; procedure, shortened: as §1
MDA-MB-468 = test: Cytotoxicity against human MDA-MB-468 cells; procedure, shortened: as §1
NCI-H226 = test: Cytotoxicity against human NCI-H226 cells; procedure, shortened: as §1
SF-295 = test: Cytotoxicity against human SF295 cells; procedure, shortened: as §1
HOP-92 = test: Cytotoxicity against human HOP92 cells; procedure, shortened: as §1
CCRF-CEM = test: Cytotoxicity against human CCRF-CEM cells; procedure, shortened: as §1
SK-MEL-5 = test: Cytotoxicity against human SK-MEL-5 cells; procedure, shortened: as §1
HOP-62 = test: Cytotoxicity against human HOP62 cells; procedure, shortened: as §1
CAKI-1 = test: Cytotoxicity against human Caki1 cells; procedure, shortened: as §1
SF-539 = test: Cytotoxicity against human SF539 cells; procedure, shortened: as §1
SNB-19 = test: Cytotoxicity against human SNB19 cells; procedure, shortened: as §1
SR = test: Cytotoxicity against human SR cells; procedure, shortened: as §1
HCT-15 = test: Cytotoxicity against human HCT15 cells; procedure, shortened: as §1
SK-MEL-28 = test: Cytotoxicity against human SK-MEL-28 cells; procedure, shortened: as §1
BT-549 = test: Cytotoxicity against human BT549 cells; procedure, shortened: as §1
TK-10 = test: Cytotoxicity against human TK10 cells; procedure, shortened: as §2
HCT-116 = test: Cytotoxicity against human HCT116 cells; procedure, shortened: as §1
DU-145 = test: Cytotoxicity against human DU145 cells; procedure, shortened: as §1
HCC 2998 = test: Cytotoxicity against human HCC2998 cells; procedure, shortened: as §1
M14 = test: Cytotoxicity against human M14 cells; procedure, shortened: as §1
MOLT-4 = test: Cytotoxicity against human MOLT4 cells; procedure, shortened: as §1
A549 = test: Cytotoxicity against human A549 cells; procedure, shortened: as §1
NCI-H23 = test: Cytotoxicity against human NCI-H23 cells; procedure, shortened: as §1
UO-31 = test: Cytotoxicity against human UO31 cells; procedure, shortened: as §2
UACC-257 = test: Cytotoxicity against human UACC257 cells; procedure, shortened: as §2
COLO 205 = test: Cytotoxicity against human COLO205 cells
Procedure, shortened: (§3)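 NCI 60-cell-line panel, five-concentration dose-response. Cytotoxic effect was plotted against log10 drug concentration for each line. GI50 is the molar concentration giving a 50% reduction in net protein increase relative to control cells. LC50 is the concentration lethal to 50% of cells. Both were read from the curves.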

MDA-MB-231 = test: Cytotoxicity against human MDA-MB-231 cells; procedure, shortened: as §1
A498 = test: Cytotoxicity against human A498 cells; procedure, shortened: as §1
MDA-MB-435 = test: Cytotoxicity against human MDA-MB-435 cells; procedure, shortened: as §3
NCI-H322M = test: Cytotoxicity against human NCI-H322M cells; procedure, shortened: as §1
[2] = Cytotoxicity against human Hs 578T cells; procedure, shortened: as §1
HL-60 = test: Cytotoxicity against human HL60 cells; procedure, shortened: as §1
OVCAR-5 = test: Cytotoxicity against human OVCAR5 cells; procedure, shortened: as §1
SNB-75 = test: Cytotoxicity against human SNB75 cells; procedure, shortened: as §1
PC-3 = test: Cytotoxicity against human PC3 cells; procedure, shortened: as §1
SW-620 = test: Cytotoxicity against human SW620 cells; procedure, shortened: as §2
SK-MEL-2 = test: Cytotoxicity against human SK-MEL-2 cells; procedure, shortened: as §1
RXF 393 = test: Cytotoxicity against human RXF393 cells; procedure, shortened: as §1
NCI/ADR-RES = test: Cytotoxicity against human NCI/ADR-RES cells; procedure, shortened: as §1
HT-29 = test: Cytotoxicity against human HT-29 cells; procedure, shortened: as §3
NCI-H460 = test: Cytotoxicity against human NCI-H460 cells; procedure, shortened: as §1
EKVX = test: Cytotoxicity against human EKVX cells; procedure, shortened: as §1
NCI-H522 = test: Cytotoxicity against human NCI-H522 cells; procedure, shortened: as §1
[3] = read-out: LC50 (the source's name)

In the case of COC(=O)c1ccc(Cn2cc(/C=C3/C(=O)N=C(N)N3C)c3ccccc32)cc1, the GI50 (MCF7) is reported as 2.45 µM, the CC50 (MCF7; [3]) is reported as 77.8 µM and the GI50 (IGROV-1) is reported as 5.91 µM. For the same molecule, the CC50 (IGROV-1; [3]) was over 100 µM, the GI50 (Malme-3M) was 1.7 µM and the CC50 (Malme-3M; [3]) was 8.33 µM. For the same molecule, the GI50 (SF-268) was 2.56 µM, the CC50 (SF-268; [3]) was over 100 µM and the GI50 (LOX IMVI) was 1.89 µM. The LC50 (LOX IMVI) was 8.66 µM, the GI50 [1] was 3.25 µM and the LC50 (concentration lethal to 50% of cells) [1] was over 100 µM. The GI50 (OVCAR-8) was 3.45 µM, the CC50 (OVCAR-8; [3]) was over 100 µM and the GI50 (SK-OV-3) was 1.98 µM. The CC50 (SK-OV-3; [3]) was 8.68 µM, the GI50 (U-251) was 1.81 µM and the CC50 (U-251; [3]) was 7.72 µM. The GI50 (OVCAR-3) was 2.29 µM, the CC50 (OVCAR-3; [3]) was 7.98 µM and the GI50 (T47D) was 1.5 µM. It also gave a CC50 (T47D; [3]) of 5.74 µM, a GI50 (OVCAR-4) of 2.18 µM and a CC50 (OVCAR-4; [3]) of over 100 µM. It also gave a GI50 (786-0) of 1.75 µM, an LC50 (786-0) of 5.85 µM and a GI50 (ACHN) of 1.76 µM. The CC50 (ACHN; [3]) was 6.14 µM, the GI50 (K562) was 2.23 µM and the CC50 (K562; [3]) was over 100 µM. The GI50 (KM12) was 3.18 µM, the CC50 (KM12; [3]) was over 100 µM and the GI50 (SN12C) was 1.74 µM. For the same molecule, the CC50 (SN12C; [3]) was 8.59 µM, the GI50 (MDA-MB-468) was 1.63 µM and the LC50 (MDA-MB-468) was 6.78 µM. The GI50 (NCI-H226) was 2.26 µM, the LC50 (NCI-H226) was over 100 µM and the GI50 (SF-295) was 2.36 µM. For the same molecule, the CC50 (SF-295; [3]) was over 100 µM, the GI50 (HOP-92) was 1.51 µM and the CC50 (HOP-92; [3]) was 7.75 µM. It also gave a GI50 (CCRF-CEM) of 2.91 µM, a CC50 (CCRF-CEM; [3]) of over 100 µM and a GI50 (SK-MEL-5) of 1.69 µM. The LC50 (SK-MEL-5) was 5.75 µM, the GI50 (HOP-62) was 1.99 µM and the CC50 (HOP-62; [3]) was 33 µM. For the same molecule, the GI50 (CAKI-1) was 35.1 µM, the GI50 (SF-539) was 1.54 µM and the CC50 (SF-539; [3]) was 5.56 µM. It also gave a GI50 (SNB-19) of 2.39 µM, a CC50 (SNB-19; [3]) of 31 µM and a GI50 (SR) of 2.48 µM. For the same molecule, the CC50 (SR; [3]) was over 100 µM, the GI50 (HCT-15) was 2.27 µM and the CC50 (HCT-15; [3]) was over 100 µM. For the same molecule, the GI50 (SK-MEL-28) was 1.78 µM, the CC50 (SK-MEL-28; [3]) was 6.14 µM and the GI50 (BT-549) was 1.73 µM. The CC50 (BT-549; [3]) was over 100 µM, the GI50 (TK-10) was 3.16 µM and the CC50 (TK-10; [3]) was over 100 µM. The GI50 (HCT-116) was 1.79 µM, the CC50 (HCT-116; [3]) was 7.7 µM and the GI50 (DU-145) was 2.25 µM. It also gave a CC50 (DU-145; [3]) of 14.8 µM, a GI50 (HCC 2998) of 2.99 µM and a CC50 (HCC 2998; [3]) of 4.71 µM. It also gave a GI50 (M14) of 1.9 µM, an LC50 (M14) of 7.25 µM and a GI50 (MOLT-4) of 2.42 µM. It also gave a CC50 (MOLT-4; [3]) of over 100 µM, a GI50 (A549) of 5.05 µM and a CC50 (A549; [3]) of over 100 µM. It also gave a GI50 (NCI-H23) of 3.23 µM, an LC50 (concentration lethal to 50% of cells) (NCI-H23) of 58.8 µM and a GI50 (UO-31) of 3.2 µM. For the same molecule, the CC50 (UO-31; [3]) was over 100 µM, the GI50 (UACC-257) was 17.9 µM and the LC50 (UACC-257) was over 100 µM. It also gave a GI50 (COLO 205) of 1.91 µM, a GI50 (MDA-MB-231) of 2.01 µM and an LC50 (MDA-MB-231) of 14.3 µM. For the same molecule, the GI50 (A498) was 14.1 µM, the CC50 (A498; [3]) was 53.2 µM and the GI50 (MDA-MB-435) was 1.93 µM. For the same molecule, the GI50 (NCI-H322M) was 2.56 µM, the CC50 (NCI-H322M; [3]) was over 100 µM and the GI50 [2] was 2.17 µM. The LC50 [2] was over 100 µM, the GI50 (HL-60) was 2.67 µM and the LC50 (HL-60) was over 100 µM. For the same molecule, the GI50 (OVCAR-5) was 1.9 µM, the CC50 (OVCAR-5; [3]) was 18.5 µM and the GI50 (SNB-75) was 1.46 µM. For the same molecule, the LC50 (concentration lethal to 50% of cells) (SNB-75) was 5.47 µM, the GI50 (PC-3) was 6.27 µM and the CC50 (PC-3; [3]) was over 100 µM. It also gave a GI50 (SW-620) of 2.2 µM, a CC50 (SW-620; [3]) of over 100 µM and a GI50 (SK-MEL-2) of 2.7 µM. For the same molecule, the CC50 (SK-MEL-2; [3]) was over 100 µM, the GI50 (RXF 393) was 1.95 µM and the CC50 (RXF 393; [3]) was 8.71 µM. For the same molecule, the GI50 (NCI/ADR-RES) was 9.46 µM, the CC50 (NCI/ADR-RES; [3]) was over 100 µM and the GI50 (HT-29) was 2.17 µM. It also gave a GI50 (NCI-H460) of 2.55 µM, a CC50 (NCI-H460; [3]) of over 100 µM and a GI50 (EKVX) of over 100 µM. It also gave a CC50 (EKVX; [3]) of over 100 µM, a GI50 (NCI-H522) of 1.93 µM and an LC50 (NCI-H522) of over 100 µM.

Reference: ChEMBL document CHEMBL1153240, “Microwave assisted synthesis and in vitro cytotoxicities of substituted (Z)-2-amino-5-(1-benzyl-1H-indol-3-yl)methylene-1-methyl-1H-imidazol-4(5H)-ones against human tumor cell lines” (2010)
